What was measured:
[1] = Solubility at 0.1 N HCl; assay type: physicochemical; conditions: read-out: S
[2] = Solubility at pH 4.0; assay type: physicochemical; conditions: buffer
[3] = Solubility at pH 7.4; assay type: physicochemical; conditions: buffer
[4] = Compound was evaluated for the distribution coefficient at pH 1.0; assay type: physicochemical; conditions: octanol/water
[5] = Compound was evaluated for the distribution coefficient at pH 4.0; assay type: physicochemical; conditions: octanol/water
[6] = Compound was evaluated for the distribution coefficient at pH 7.4; assay type: physicochemical; conditions: octanol/water
Rattus norvegicus [7] = species: Rattus norvegicus; assay: Percent change in total cholesterol in peanut oil (5.5%)-, cholic acid (0.3%)-, Cholesterol (1.5%)-fed rats after a single dose.; assay type: functional
Method in brief: (§1)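 Male Sprague-Dawley rats (200-225 g), n=5-7/group, given a single oral dose at 4 p.m. as a suspension in 1.5% CMC/0.2% Tween-20 in water (50 mg/kg); controls received vehicle alone. The rats then had free access to chow with peanut oil, cholesterol and cholic acid. At 8 a.m. next day they were bled by cardiac puncture under ether, and serum total cholesterol was measured as % change versus controls (unpaired two-tailed t-test).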

Rattus norvegicus [8] = species: Rattus norvegicus; assay: Percent change in total cholesterol in peanut oil (5.5%) - cholic acid (0.3%) - Cholesterol (1.5%) fed rates after a single dose; assay type: functional; method in brief: as §1
Rattus norvegicus [9] = assay: Compound was evaluated for % reduction in plasma cholesterol in cholesterol fed rats at a dose of 25 mg/kg; assay type: functional
Method in brief: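 Male Sprague-Dawley rats on a cholesterol-enriched diet. Dosing was either by gavage as a suspension in 1.5% carboxymethylcellulose/0.2% Tween-20 in water or in oleic acid, or given as a diet admixture. Result is % reduction in plasma cholesterol versus untreated controls given the same mode and vehicle. Significance threshold p < 0.05.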

Rattus norvegicus [10] = assay: Compound was evaluated in experiment 2 for Change in total cholesterol at 1 (mg/kg) dose; N/C denotes 'No change'; assay type: functional, organism-based
Method in brief: (§2)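 Chronic model in male Sprague-Dawley rats (200-225 g). Rats were fed chow with peanut oil 5.5%, cholesterol 1.5% and cholic acid ad libitum for 2 weeks. Test article was given by gavage once daily (morning) in the second week, as a CMC/Tween aqueous suspension. Blood was taken by cardiac puncture under ether 24 h after the last dose. Plasma total, HDL and nonHDL cholesterol were measured with an Abbott VP analyzer using dextran sulfate precipitation, reported as mg/dL and % change from control. Controls were cholesterol-fed rats and rats switched to chow in week 2.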

Rattus norvegicus [11] = assay: Compound was evaluated in experiment 2 for change in non High density lipoprotein at the doses at 1 (mg/kg) dose; assay type: functional, organism-based; method in brief: as §2

Structure (SMILES) | solubility [1] | solubility [2] | solubility [3] | logD [4] | logD [5] | logD ([6]; read-out: logD) | Delta TC (Rattus norvegicus [7]) | logD [6] | Delta TC (Rattus norvegicus [8]) | Reduction (Rattus norvegicus [9]) | Change TC (Rattus norvegicus [10]) | Change non HDL-C (Rattus norvegicus [11])
CC(C)c1cccc(C(C)C)c1NC(=O)NCC1(c2ccc(N(C)C)cc2)CCCC1 [NEVANIMIBE] | < 10 µg/mL | < 10 µg/mL | < 10 µg/mL | 2.18 | 2.89 | 5.59 | -65% | – | – | – | – | –
CC(C)c1cccc(C(C)C)c1NC(=O)NCC1(c2ccccc2)CCCC1 | < 1 µg/mL | < 1 µg/mL | < 1 µg/mL | – | – | – | – | 5.16 | -38% | 59% | – | –
CC(C)c1cccc(C(C)C)c1NC(=O)NCC1(c2cccc(CN(C)C)c2)CCCC1 | – | – | – | – | – | – | – | – | – | – | No change | No change

— ChEMBL document CHEMBL1127826, “Inhibitors of acyl-CoA:cholesterol acyltransferase (ACAT). 7. Development of a series of substituted N-phenyl-N'-[(1-phenylcyclopentyl)methyl]ureas with enhanced hypocholesterolemic activity” (J Med Chem, 1994)
